Screening data (PubChem)
Shown are actives, neighbours in structure and some others; about 2% of the full set was active somewhere.
APJ agonist = agonists of human apelin receptor APJ, primary screen, CHO-K1 cells, PathHunter beta-arrestin, luminescence; P35414; 0% DMSO wells, 100% apelin; activation, % at 20 µM; actives 0.11% (n = 330,000); AID 2520, 2010;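 active means activation more than six SD over the plate average, tested at 20 µM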;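 further: 0% = DMSO alone and 100% = apelin-13 at 10 nM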
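Material: engineered CHO-K1 APJ arrestin reporter cells; amount: 1000 CHO-K1 reporter cells seeded per well; incubation: compound stimulation 90 min at 25 °C, detection 60 min; signal: luminescent beta-gal fragment complementation, chemiluminescent substrate; read-out basis: APJ agonist activity; controls: DMSO-only wells as negative, 10 nM Apelin-13 as positive control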
APJ antag = antagonists of human apelin receptor APJ, primary screen, CHO-K1 cells, beta-arrestin complementation, luminescence; P35414; AID 2521, 2010; actives 0.32% (n = 330,000); inhibition, % at 20 µM;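 active means inhibition above about 40% at 20 µM, limit read from the data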;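 further: cells challenged with 10 nM apelin-13 agonist together with compound; plate controls were apelin-13 plus DMSO wells for no effect and DMSO wells lacking apelin-13 for full effect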
CXCR6 inh = CXCR6 receptor inhibitors, primary screen, cell-based, beta-arrestin, luminescence, CHO-K1 PathHunter, 1536-well | C-X-C chemokine receptor type 6 (Homo sapiens), O00574 | inhibition, % at 20 µM | actives 0.36% (n = 360,000); in the data active means inhibition above about 34%, passing the limit was not always enough;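 further: antagonist mode with CXCL16 agonist at 10 nM final; 0% = 10 nM CXCL16 with DMSO and 100% = unstimulated wells without agonist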
CCR6 antag = CCR6 receptor antagonists, primary screen, cell-based, CHO-K1, luminescence, beta-arrestin, uHTS; AID 493098, 2011; CHO-K1 CCR6 PathHunter beta-arrestin, CCL20-stimulated; inhibition, % at 20 µM; actives 0.49% (n = 340,000);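 active means compounds whose inhibition of the agonist-driven luminescence signal at 20 µM reaches about 50%, limit read from the data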;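 further: cells stimulated with CCL20 at 14 nM final; plate controls were DMSO with CCL20 for no effect and DMSO without agonist for full effect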
Target sequence (P51684 whole entry, looked up): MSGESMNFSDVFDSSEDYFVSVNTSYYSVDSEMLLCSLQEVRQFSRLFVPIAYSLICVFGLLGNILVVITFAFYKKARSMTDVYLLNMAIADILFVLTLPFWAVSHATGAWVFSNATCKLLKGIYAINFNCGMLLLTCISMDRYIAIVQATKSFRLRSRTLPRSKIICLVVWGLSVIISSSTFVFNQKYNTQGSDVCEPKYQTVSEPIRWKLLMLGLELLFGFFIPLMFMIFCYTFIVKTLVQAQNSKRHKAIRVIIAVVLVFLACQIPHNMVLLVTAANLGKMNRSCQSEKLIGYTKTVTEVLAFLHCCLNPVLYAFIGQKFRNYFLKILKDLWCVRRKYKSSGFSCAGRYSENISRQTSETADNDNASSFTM
EBI2 block = EBI2 receptor antagonists, beta-arrestin recruitment, primary screen, cell-based, luminescence, 7a,25-OHC stimulation, uHTS; inhibition, % at 5 µM; actives 0.81% (n = 360,000); 7a,25-OHC stimulated; in the data active means inhibition above about 38%;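 further: enzyme fragment complementation signal reports receptor beta-arrestin coupling in cells; 0% = agonist plus DMSO wells and 100% = wells without agonist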
FXN GAA850 act = FXN promoter activators, primary screen, cell-based, luciferase luminescence, HEK293 lucGAA850; HEK293 lucGAA850 FXN promoter luciferase reporter, 24 h; percent of 10 µM SAHA response; activation, % at 6 µM; actives 0.56% (n = 360,000); AID 540364, 2011;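 active means activation above the average of all compounds screened plus 3 SD, cutoff fixed separately per campaign, cut at about 7.5% in these data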;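 further: 0% = DMSO wells and 100% = 10 µM SAHA wells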
EBI2 antag conf = EBI2 antagonist hit retest, beta-arrestin, confirmation, cell-based, single concentration, luminescence, 7a,25-OHC stimulation; AID 651997, 2013; 7a,25-OHC antagonism; shares compounds with EBI2 block; actives 29% (n = 2,400); inhibition, % at 5 µM;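 active means inhibition of at least 50%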
EBI2 agonist = EBI2 agonist activity of antagonist hits, confirmation, counter-screen for EBI2 antagonist project, cell-based, single concentration, agonist mode, luminescence. EBI2-expressing cells, 60 min; 0% vehicle, 100% 7α,25-dihydroxycholesterol control. shares compounds with EBI2 block. 2,400 tested, under 10 active. activation, % at 5 µM;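 active means activation of at least 50%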
bGal cs = E. coli beta-galactosidase enzyme inhibition, confirmation, counter-screen for EBI2 antagonist project, biochemical, luminescence, single concentration; shares compounds with EBI2 block; purified beta-galactosidase, luminescent Galacton Star, 15 min; inhibition, % at 5 µM; actives 1% (n = 2,400);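 active means replicate-average signal at least 3 plate SD below neutral wells, shown as high inhibition, flagging enzyme-inhibiting false positives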;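 further: 0% = DMSO wells with enzyme and 100% = wells lacking enzyme; higher means stronger loss of beta-gal luminescence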
Numbers without * were called inactive; ! = not confirmed by another sample.

COc1cc(C(=O)N2CCN(C(=O)COc3ccc4ccccc4c3)CC2)cc(OC)c1OC was read as APJ agonist -3, APJ antag 25, CXCR6 inh -7, CCR6 antag 3, EBI2 block 71*, FXN GAA850 act -1, EBI2 antag conf 50*, EBI2 agonist 0 and bGal cs 6.
CCNc1sc(C(=O)c2cccs2)c(N)c1-c1nc2ccccc2s1 was read as APJ agonist -10, APJ antag 28, CXCR6 inh 19, CCR6 antag 21, EBI2 block -8 and FXN GAA850 act 2.
For O=C(c1ccc(Cl)cc1)c1oc2ccccc2c1CS(=O)c1ccc(Cl)cc1 (centres undefined) the results were APJ agonist -6, APJ antag 14, CXCR6 inh 6, CCR6 antag 6, EBI2 block 52*, FXN GAA850 act 2, EBI2 antag conf 51*, EBI2 agonist 0 and bGal cs 3.
For O=C(NCc1ccc(Cl)cc1)C1CCN(S(=O)(=O)c2ccc(F)cc2)CC1 the results were APJ agonist -2, APJ antag -4, CXCR6 inh -3, CCR6 antag 12, EBI2 block 51*, FXN GAA850 act 1, EBI2 antag conf 16, EBI2 agonist 0 and bGal cs -10.
Screening COCCNC(=O)C1(C)CCCN(C(=O)Cc2ccc3ccccc3c2)C1 (centres undefined) returned CXCR6 inh -3, EBI2 block -5 and FXN GAA850 act 3.
`COc1ccc2nccc(/C=C/c3ccnc4ccc(OC)cc34)c2c1` gave APJ agonist -3, APJ antag 8, CXCR6 inh -4, CCR6 antag 8, EBI2 block 38*, FXN GAA850 act 3, EBI2 antag conf -3, EBI2 agonist 0 and bGal cs -9.
For O=C(/C=C/c1ccc(F)cc1)N1CCc2ccccc2C1 the results were APJ agonist -5, APJ antag 11, CXCR6 inh 2, CCR6 antag 12, EBI2 block 16 and FXN GAA850 act 3.
`Cc1csc2nc(SCC(=O)N3CCN(c4ccccc4)CC3)[nH]c(=O)c12` gave APJ agonist -7, APJ antag 4, CXCR6 inh 0, CCR6 antag 7, EBI2 block -4 and FXN GAA850 act 1.
`CC(NCC(O)COc1ccc2ccccc2c1)c1ccccc1` (centres undefined) gave APJ agonist 2, APJ antag 18, CXCR6 inh -10, CCR6 antag 1, EBI2 block 46*, FXN GAA850 act 0, EBI2 antag conf 18, EBI2 agonist 0 and bGal cs -6.
`CC1CCCN(C(=O)COC(=O)C2CCN(S(=O)(=O)c3ccc4c(c3)OCCO4)CC2)C1` (centres undefined) gave APJ agonist -5, APJ antag 8, CXCR6 inh -2, CCR6 antag -4, EBI2 block -5 and FXN GAA850 act 2.
CCOc1ccc(N(CC(=O)Nc2ccc(OC)cc2)S(=O)(=O)c2c(C)noc2C)cc1 was read as APJ agonist -1, APJ antag -4, CXCR6 inh -10, CCR6 antag 11, EBI2 block 11 and FXN GAA850 act -1.
For COc1ccc(NC(=S)Nc2ccccc2)cc1 the results were APJ agonist -2, APJ antag 12, CXCR6 inh 3, CCR6 antag 7, EBI2 block 39*!, FXN GAA850 act -1, EBI2 antag conf 9, EBI2 agonist 3 and bGal cs 7.
Cc1c(NS(=O)(=O)c2cccs2)cccc1-c1nc2cccnc2s1 was read as APJ agonist -1, APJ antag -5, CXCR6 inh -4, CCR6 antag 1, EBI2 block -14 and FXN GAA850 act 3.
O=C(c1cc2ccccc2o1)N1CCOCC1 was read as APJ agonist -5, APJ antag -4, CXCR6 inh 4, CCR6 antag 9, EBI2 block -2 and FXN GAA850 act 2.
`Cn1cccc1Cc1nnc(SCC(=O)Nc2ccc(F)cc2)n1CCc1ccccc1` gave APJ agonist 0, APJ antag 0, CXCR6 inh 0, CCR6 antag 2, EBI2 block 51*, FXN GAA850 act -1, EBI2 antag conf 34, EBI2 agonist 1 and bGal cs 2.
COc1ccc(-c2nc(N)nc(C)c2-c2ccc(Cl)cc2)c(O)c1 was read as APJ agonist -1, APJ antag 17, CXCR6 inh 1, CCR6 antag 2, EBI2 block 80*, FXN GAA850 act 0, EBI2 antag conf 62*, EBI2 agonist 1 and bGal cs 2.
Screening CCCCNC(=O)CSc1nc2ccc(Nc3nc(N4CCOCC4)nc(N4CCOCC4)n3)cc2s1 returned APJ agonist -2, APJ antag -9, CXCR6 inh 1, CCR6 antag 10, EBI2 block 33 and FXN GAA850 act -1.
COc1ccc(/C=C2\SC(N3CCCCC3)=NC2=O)cc1 was read as APJ agonist 1, APJ antag 21, CXCR6 inh 0, CCR6 antag 5, EBI2 block 54*, FXN GAA850 act 1, EBI2 antag conf 30, EBI2 agonist 5 and bGal cs 5.
For Cc1ccc2[nH]c(C(=O)N3CCN(C(c4ccccc4)c4ccccc4)CC3)cc2c1 the results were APJ agonist -2, APJ antag -4, CXCR6 inh 2, CCR6 antag 9, EBI2 block 89*, FXN GAA850 act 0, EBI2 antag conf 86*, EBI2 agonist -1 and bGal cs -11.
